From ChEMBL document CHEMBL1208674, “Synthesis and anti-mycobacterial evaluation of some pyrazine-2-carboxylic acid hydrazide derivatives” (Eur J Med Chem, 2010)
In brackets after ≈: the same amount, converted by molar mass.

Tests used:
[1] = Cytotoxicity against african green monkey Vero cells after 72 hrs by Cell titer Glo assay; format: cell-based; conditions: chlorocebus sabaeus
Procedure, shortened: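 VERO cells exposed to compounds for 72 h, run in parallel with the M. tuberculosis dose-response assay. Viability read by ATP-based luminescence (Cell Titer-Glo). CC50 taken from the dose-response curve by curve fitting.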

[2] = tested on: Mycobacterium tuberculosis; assay: Antimycobacterial activity against Mycobacterium tuberculosis H37Rv by microplate Alamar blue assay; format: functional, organism-based
Procedure, shortened: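 M. tuberculosis H37Rv (ATCC 27294) grown in BACTEC 12B medium, broth microdilution read by Alamar Blue (MABA). Ten 2-fold dilutions, typically 100 to 0.19 µg/mL. IC90 = concentration giving 90% fluorescence reduction relative to controls; IC50 at 50%. Both taken from dose-response curve by curve fitting. Run alongside a parallel VERO cytotoxicity assay.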

## CCNC(=S)NNC(=O)c1cnccn1
[1]
  CC50 at 72 h: 29.8 µg/mL (≈ 132 µM)
[2]
  IC50: 11.4 µg/mL (≈ 50.5 µM)
  IC90: 16.9 µg/mL (≈ 74.9 µM)

## O=C(N/N=C/c1ccc(O)cc1)c1cnccn1
[1]
  CC50 at 72 h: > 30 µg/mL
[2]
  IC50: > 100 µg/mL
  IC90: > 100 µg/mL

## COc1ccc(/C=N/NC(=O)c2cnccn2)cc1
[1]
  CC50 at 72 h: > 30 µg/mL
[2]
  IC50: > 100 µg/mL
  IC90: > 100 µg/mL

## NNC(=O)c1cnccn1 [PYRAZINE CARBOXYLIC ACID HYDRAZIDE]
[1]
  CC50 at 72 h: > 30 µg/mL
[2]
  IC50: > 100 µg/mL
  IC90: > 100 µg/mL

## Cc1ccc2nc(Cl)c(/C=N/NC(=O)c3cnccn3)cc2c1
[1]
  CC50 at 72 h: > 30 µg/mL
[2]
  IC50: > 100 µg/mL
  IC90: > 100 µg/mL

## O=C(N/N=C/c1ccccc1O)c1cnccn1
[1]
  CC50 at 72 h: 11.4 µg/mL (≈ 47.2 µM)
[2]
  IC50: > 100 µg/mL
  IC90: > 100 µg/mL

## COc1cc(/C=N/NC(=O)c2cnccn2)ccc1O
[1]
  CC50 at 72 h: > 30 µg/mL
[2]
  IC50: > 100 µg/mL
  IC90: > 100 µg/mL

## COc1ccc2nc(Cl)c(/C=N/NC(=O)c3cnccn3)cc2c1
[1]
  CC50 at 72 h: 5.37 µg/mL (≈ 15.7 µM)
[2]
  IC50: > 100 µg/mL
  IC90: > 100 µg/mL

## COc1ccc(/C(C)=N/NC(=O)c2cnccn2)cc1
[1]
  CC50 at 72 h: > 30 µg/mL
[2]
  IC50: > 100 µg/mL
  IC90: > 100 µg/mL

## C/C(=N\NC(=O)c1cnccn1)c1ccc(Br)cc1
[1]
  CC50 at 72 h: > 30 µg/mL
[2]
  IC50: > 100 µg/mL
  IC90: > 100 µg/mL

## O=C(N/N=C/c1ccc(Cl)cc1)c1cnccn1
[1]
  CC50 at 72 h: > 30 µg/mL
[2]
  IC50: > 100 µg/mL
  IC90: > 100 µg/mL

## O=C(N/N=C/c1cccc(O)c1)c1cnccn1
[1]
  CC50 at 72 h: > 30 µg/mL
[2]
  IC50: > 100 µg/mL
  IC90: > 100 µg/mL

## Nc1cccc(/C=N/NC(=O)c2cnccn2)c1
[1]
  CC50 at 72 h: > 30 µg/mL
[2]
  IC50: > 100 µg/mL
  IC90: > 100 µg/mL
